Published values from different studies.
Compare with care: the assays were run in different laboratories. In brackets after ≈: the same amount, converted by molar mass.

O=C(Cn1ccnc1[N+](=O)[O-])NCc1ccccc1 gave an EC50 of 1600 nM (Trypanosoma cruzi; parasite growth; MRC5; intracellular, amastigote).
OC(Cn1cncn1)(Cn1cncn1)c1ccc(F)cc1F has an IC50 of 23600 nM (Trypanosoma cruzi; parasite growth, resazurin; 24 h, trypomastigote).
CN1CCN(c2cnc3c(cc(C(=O)NCc4ccc(Cl)cc4)c(=O)n3CC(=O)N3CC(C)(F)C3)n2)C1=O has an EC50 of 130 nM (Human betaherpesvirus 5; viral replication, inhibitor; AD169).
O=C(Cn1ccnc1[N+](=O)[O-])NCc1ccccc1 gave an IC50 of 2000 to 5000 nM (Trypanosoma cruzi; parasite growth, absorbance; MRC5; intracellular, amastigote).
For CN(C)c1cc(NC(=O)Cc2cncnc2)c(O)c2c1C[C@H]1C[C@H]3[C@H](N(C)C)C(O)=C(C(N)=O)C(=O)[C@@]3(O)C(O)=C1C2=O, the MIC was 0.4 µg/mL (≈ 0.675 µM) (Mycobacterium tuberculosis; microbial growth, broth dilution; H37RV; 7 days, pH 7.4).
With Cc1ccc(Cn2cc(C(=O)NN)c(=O)c3cc(Oc4ccccc4)ccc32)cc1 the EC50 was 44000 nM (Trypanosoma cruzi; parasite growth; MRC5; intracellular, amastigote).
The EC50 of CC1(F)CN(C(=O)Cn2c(=O)c(C(=O)NCc3ccc(Cl)cc3)cc3nc(N4CCN(CC(=O)O)C4=O)cnc32)C1 is reported as 1270 nM (Human betaherpesvirus 5; viral replication, inhibitor; AD169).
CN(C)c1cc(NC(=O)Cc2ncccn2)c(O)c2c1C[C@H]1C[C@H]3[C@H](N(C)C)C(O)=C(C(N)=O)C(=O)[C@@]3(O)C(O)=C1C2=O gave an MIC of 0.8 µg/mL (≈ 1.35 µM) (Mycobacterium tuberculosis; microbial growth, broth dilution; H37RV; 7 days, pH 7.4).
